Results of several laboratories.
Protocols differ between the studies behind these lines. pEC50, pIC50: −log10 of the molar value.

SMILES	organism	assay	test system	conditions	measurement	result
Nc1ccn(C[C@@H](CO)OCP(=O)(O)O)c(=O)n1	Human betaherpesvirus 5	viral replication			pIC50	6.55
O=c1[nH]c2c(-c3ccccc3)csc2c(=O)n1O	Human betaherpesvirus 5	viral replication, inhibitor		10 µM, 7 days	inhibition	5.3%
Cc1ccc(CNC(=O)c2nc(Cl)c3cccnc3c2O)cc1	Human betaherpesvirus 5	viral replication, inhibitor	HFF		pEC50	4.68
O=C1c2ccccc2C(c2ccccc2)C(=O)N1OCc1ccccc1 (stereo not shown)	Human betaherpesvirus 5	viral replication, inhibitor		10 µM, 7 days	inhibition	12%
COc1cccc(-c2nc(C(=O)NCc3ccc(C)cc3)c(O)c3ncccc23)c1	Human betaherpesvirus 5	viral replication, inhibitor	HFF		pEC50	4.62
Nc1ncnc2c([C@@H]3N[C@H](CO)[C@@H](O)[C@H]3O)c[nH]c12	human respiratory syncytial virus	viral replication, inhibitor	MA104	0.9 µM	inhibition	0%
Cc1sc2[nH]c(=O)n(O)c(=O)c2c1C	Human betaherpesvirus 5	viral replication, inhibitor		10 µM, 7 days	inhibition	-5.1%
O=S(=O)(c1ccc(-c2ccc3ncnc(Nc4ccc(OCc5ccccc5)c(Cl)c4)c3c2)cc1)N1CCOCC1	Trypanosoma cruzi	parasite growth, absorbance	NIH3T3, TULAHUEN	10 µM, intracellular, amastigote	inhibition	9%
Cc1ccc(CNC(=O)c2nc(-c3ccccc3)c3cccnc3c2O)cc1	Human betaherpesvirus 5	viral replication, inhibitor	HFF		pEC50	4.51
O=C(Cn1ccnc1[N+](=O)[O-])NCc1ccccc1	Trypanosoma cruzi	parasite growth	rat Myoblast, TULAHUEN	intracellular, amastigote	IC50	0.352 µg/mL
